Screening results deposited in PubChem by several laboratories.
TNAP inh no acc: blocks human TNAP activity with no phosphate acceptor present | inhibition, % at 20 µM | 0.26% of 200,000 active | AID 1012 | P05186 | purified TNAP, CDP-star luminescence, 30 min;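 active means tissue-nonspecific alkaline phosphatase inhibition above about 50% at 20 µM in the single-dose screen, limit read from the data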;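 further: 0% = DMSO negative control and 100% = EDTA positive control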
Target sequence (P05186 whole entry, looked up): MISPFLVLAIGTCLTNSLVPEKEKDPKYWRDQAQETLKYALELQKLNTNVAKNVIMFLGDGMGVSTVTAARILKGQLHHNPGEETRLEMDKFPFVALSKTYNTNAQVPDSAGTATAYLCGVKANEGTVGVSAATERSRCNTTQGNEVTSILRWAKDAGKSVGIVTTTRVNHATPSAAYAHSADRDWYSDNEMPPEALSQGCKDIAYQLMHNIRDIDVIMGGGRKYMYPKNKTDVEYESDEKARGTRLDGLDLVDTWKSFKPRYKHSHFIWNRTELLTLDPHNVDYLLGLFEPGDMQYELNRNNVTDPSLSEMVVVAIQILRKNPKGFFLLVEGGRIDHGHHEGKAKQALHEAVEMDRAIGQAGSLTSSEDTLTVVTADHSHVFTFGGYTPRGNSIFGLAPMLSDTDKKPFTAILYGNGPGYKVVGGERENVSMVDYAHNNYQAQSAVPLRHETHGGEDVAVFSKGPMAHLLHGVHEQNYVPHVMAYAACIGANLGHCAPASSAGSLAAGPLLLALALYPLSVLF
TNAP inh hiacc: TNAP (human) inhibition, high acceptor. P05186. inhibition, % at 20 µM. 0.03% of 200,000 active. purified TNAP, CDP-star luminescence, 1 M DEA. AID 1135;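 active means over 50% inhibition of tissue-nonspecific alkaline phosphatase at 20 µM in the single-dose screen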;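 further: plate controls were DMSO wells for no effect and EDTA-quenched wells as full inhibition for full effect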
TNAP act hi DEA: increases human TNAP activity under high phosphate acceptor concentration; P05186; purified TNAP, CDP-star luminescence, 1 M DEA, 30 min; hits give high values; 0 = EDTA background, 1 = DMSO-only activity; activation factor at 20 µM; 200,000 tested, under 10 active;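 active means activation factor at least 2 at 20 µM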
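Dosing: 20 µM single point. System: human TNAP. Amount: TNAP 1/800 final. Incubation: 30 min, room temperature. Read-out: TNAP activation factor scaled between EDTA and DMSO control wells. Signal: luminescence from CDP-star hydrolysis. Medium: 1 M DEA, pH 9.8, Mg2+, Zn2+. Control set: EDTA negative control, DMSO positive control.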
HCT116 PTEN-null: growth suppressors of cells with PTEN tumor suppressor deletion; HCT116 PTEN-null viability, CellTiter-Glo, 60 h; hits give low values; viability, % at 10 µM; 1.2% of 140,000 active; AID 827;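 active means viability at or below a set limit, 4 SD under the median of all tested compounds, cut at about 3.7% in these data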;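 further: PTEN knockout HCT116 line with beta catenin targeted HCT116 as companion control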
HCT116 bCat-KO: beta-catenin-lacking colon tumor cell growth suppression. 1.5% of 140,000 active. HCT116 beta-catenin knockout viability, CellTiter-Glo, 60 h; hits give low values. viability, % at 10 µM;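 active means viability at or under a set limit, the compound median less 4 SD, cut at about 6% in these data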;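 further: 0% = Hyamine 1622 control at 20 µM and 100% = untreated cell control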
Lmaj promast: reduces viability of Leishmania major promastigotes; resazurin fluorescence viability; inhibition, % at 10 µM; AID 1063; 9% of 200,000 active; in the data active means inhibition above about 50%;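 further: promastigotes grown with compound for 44 hours at 28 °C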
Numbers without * were called inactive; . = not tested or not shown. Only some compounds are listed: those with a hit (about 9.6% of all), similar ones and a draw of the others.

SMILES	TNAP inh no acc	TNAP inh hiacc	TNAP act hi DEA	HCT116 PTEN-null	HCT116 bCat-KO	Lmaj promast
COCCn1c(C(=O)N2CCCC2)cc2c1C[C@H]1CN(C(=O)c3ccccc3)[C@@](Cc3ccc(F)cc3)(C(=O)OC)[C@@H]21	-6.3	-0.9	1	63.9	63.0	17.3
CS(=O)(=O)c1ccc(SCC(=O)NC2CCS(=O)(=O)C2)c([N+](=O)[O-])c1 (stereo unspecified)	7.5	-4.2	1	.	.	-0.7
CCOc1ccc(CNc2ccc(N3CCCC3)cc2)cc1	-3.6	4.2	1	6.0	4.5*	100.3*
Cc1ccc(NC(=O)CN(C)CC(=O)Nc2cccc(F)c2)cc1S(=O)(=O)N1CCCCCC1	-14.0	-1.2	1	.	.	20.9
O=C(OCC(=O)N1CCN(Cc2ccccc2)CC1)c1ccc(Cl)cc1	-1.7	-6.1	1.1	.	.	57.1*
CCOC(=O)c1ccc(NS(=O)(=O)N2CCCCCC2)cc1	-5.2	-0.7	1	65.3	67.1	94.6*
NS(=O)(=O)c1ccc(CCNC(=O)/C=C/c2cccc([N+](=O)[O-])c2)cc1	-1.2	-5.4	1.1	.	.	-2.2
Cc1cc(C)c2sc(N(CCCN(C)C)C(=O)c3ccc(Br)s3)nc2c1	-9.8	-3.4	1	.	.	54.5*
CCN(CC)S(=O)(=O)c1cccc(NC(=O)COC(=O)/C=C/c2ccco2)c1	-7.7	-4.8	1	103.2	100.1	57.3*
Cc1oc2c(c1C(=O)O)C(=O)c1ccccc1C2=O	-3.8	3.2	1	.	.	100.1*
COc1ccc(CC2(CO)CCN(C/C=C/c3ccccc3OC)CC2)cc1	-12.8	-3.8	1	.	.	86.8*
COc1ccc(S(=O)(=O)Cc2ccc(C(=O)NCCCN3CCc4ccccc4C3)o2)cc1	-10.2	-2.6	1	94.8	83.4	2.5
CCOC(=O)C1=C(C)N(CC(C)C)C(=O)C1	-10.8	-5.5	1.1	.	.	-7.0
Cc1ccc(NC(=O)COc2ccc(/C=C3/SC(=Nc4ccccc4)N(Cc4cccnc4)C3=O)cc2)cc1	0.0	5.3	0.9	2.2*	2.7*	0.7
CC1Cc2ccccc2N1CC(=O)NCc1ccc2c(c1)OCO2 (stereo unspecified)	-11.9	-0.3	1	89.8	84.9	-1.3
Cc1cc(C)c(-c2csc(NC(=O)c3n[nH]c(=O)c4ccccc34)n2)c(C)c1	-124.2	-1.6	1	55.9	66.2	1.4
O=C(NCC(c1cccnc1)N1CCN(c2ccccc2)CC1)OCc1ccccc1 (stereo unspecified)	-4.4	-0.1	1	74.0	73.8	95.7*
COc1ccc(C(=O)Nc2cc(C)on2)cc1[N+](=O)[O-]	-5.4	-0.9	1	.	.	2.5
Cc1c(Cl)cccc1NC(=O)COC(=O)c1c2c(nc3ccccc13)CCN(Cc1ccccc1)C2	-8.6	-3.5	1	58.8	43.3	99.2*
CN1/C(=C\C(=O)CSc2nnc(N)s2)C(C)(C)c2ccccc21	-6.7	-3.5	1	82.7	75.4	37.6
Cc1ccc(C)c(Nc2ncnc(N)c2[N+](=O)[O-])c1	-5.7	-6.2	1.1	63.1	66.6	61.0*
CN(C)CCCNC(=O)c1cc(C(=O)c2ccc(F)cc2)c[nH]1	0.5	-2.6	1	.	.	-10.7
CCCn1c(NCc2cc(OC)ccc2OC)nc2ccccc21	-10.1	-4.8	1	68.2	75.4	32.8
COC(=O)C1C(=O)C2=C(CC1C)NC(C)=C(C(=O)OC1CCCC1)C2c1ccc(N(C)C)cc1 (stereo unspecified)	-3.4	-2.5	1	87.1	84.4	58.9*
COc1ccc(CN2CCN(C3CCOCC3)CC2CCO)c(C)c1C (stereo unspecified)	0.6	-5.2	1.1	.	.	81.1*
SMILES	TNAP inh no acc	TNAP inh hiacc	TNAP act hi DEA	HCT116 PTEN-null	HCT116 bCat-KO	Lmaj promast
Cc1ccc(CN(Cc2cc3cc4c(cc3[nH]c2=O)OCCO4)Cc2nnnn2Cc2ccco2)cc1	-3.7	-5.3	1.1	83.3	75.7	15.9
Cc1cc(Cl)ccc1OC(C)C(=O)Nc1ccccc1N1CCOCC1 (stereo unspecified)	-13.6	-7.1	1.1	66.6	68.1	26.4
Cc1ccc(C2=[N+]([O-])C3(CCCCC/C3=N\NC(N)=S)N(O)C2(C)C)o1 (stereo unspecified)	39.7	-2.5	1	104.9	95.5	-4.6
COc1ccccc1NC(=O)N1CCc2[nH]c3ccc(Cl)cc3c2C1	8.5	-5.7	1.1	76.3	80.7	95.2*
CCn1c(CCCOc2ccc(Cl)cc2Cl)n[nH]c1=S	11.8	-4.4	1	.	.	-5.1
O=C(NN=C1c2ccccc2-c2ccccc21)c1cccc(Br)c1	-74.6	5.2	0.9	4.9	21.8	89.4*
CCOc1ccc(C(=O)NC(=S)Nc2ccccc2OC)cc1[N+](=O)[O-]	-10.6	-2.3	1	105.5	88.8	-0.5
CCS(=O)(=O)Nc1ccc(C2=NN(C(=S)Nc3ccccc3)C(c3ccco3)C2)cc1 (stereo unspecified)	-20.8	-3.8	1	31.7	39.2	12.7
Cn1c(/C=C/c2cccc([N+](=O)[O-])c2)nc2ccccc2c1=O	-5.3	-3.1	1	.	.	-2.5
O=C(c1cc2c(s1)CCCC2)N1CCN(Cc2ccc3c(c2)OCO3)CC1	-7.1	-8.7	1.1	79.3	73.5	94.2*
Cc1cc(N2CCOCC2)ccc1/C=C1\SC(=O)N(C(C)C)C1=O	8.0	2.1	1	86.2	93.4	5.0
CCCOC(=O)c1c(NC(=O)CCCn2nc([N+](=O)[O-])cc2C)sc(C(=O)OC)c1C	-3.4	1.0	1	86.2	93.0	4.7
COc1ccc(NS(=O)(=O)c2cccc(N/C(=N\S(=O)(=O)c3ccccc3)c3ccc(F)cc3)c2)cc1	-9.5	-9.4	1.1	50.7	49.6	76.1*
O=C(c1sc2cccc(F)c2c1Cl)N1CCN(c2ncccn2)CC1	19.8	0.6	1	92.0	91.7	77.2*
Cc1ccc(CN2CCN(CC3CC4C=CC3C4)CC2)cc1 (stereo unspecified)	-8.2	-7.8	1.1	82.2	89.6	95.8*
COc1ccc(Cl)cc1NC(=O)NC(C)C	-9.0	-2.8	1	.	.	94.8*
O=C(NNC(=O)c1ccc([N+](=O)[O-])o1)c1ccccc1	8.7	-2.8	1	7.2	13.9	97.7*
C=CCN(c1cccc(C(F)(F)F)c1)S(=O)(=O)c1cccc(C(=O)OCC(=O)NCCC)c1	-13.2	-0.2	1	99.9	96.3	-1.4
COc1cc(/C=C/C(=O)Nc2ccc(N3CCCCC3)c(S(=O)(=O)Nc3ccccc3Cl)c2)cc(OC)c1OC	-8.3	-1.2	1	83.7	85.2	53.2*
Clc1ccc(OCCn2ccnc2)c2ccccc12	-1.7	2.1	1	77.1	73.6	96.3*
COc1ccc(NC(=O)C23CC4CC(C2)CC(n2cnc(Br)n2)(C4)C3)c(OC)c1	-4.0	-8.0	1.1	92.2	79.7	4.6
COc1cc(NC(=O)c2ccco2)c(OC)cc1NC(=O)Nc1ccccc1Cl	-51.0	-4.8	1	72.8	91.1	72.1*
COc1ccc(CN2CCN(Cc3cccc(OC)c3)C(CCO)C2)cc1 (stereo unspecified)	-7.2	-6.7	1.1	.	.	71.4*
Cc1ccccc1NC(=S)NCc1ccc(Cl)cc1	-17.5	4.9	1	89.3	105.5	9.3
